Neddylation inh: cullin neddylation inhibition; TR-FRET cullin neddylation, biochemical; calls only at 25 µM; actives 0.58% (n = 360,000); in the data active = inhibition above about 36%
Target sequence (P61081 whole entry, looked up): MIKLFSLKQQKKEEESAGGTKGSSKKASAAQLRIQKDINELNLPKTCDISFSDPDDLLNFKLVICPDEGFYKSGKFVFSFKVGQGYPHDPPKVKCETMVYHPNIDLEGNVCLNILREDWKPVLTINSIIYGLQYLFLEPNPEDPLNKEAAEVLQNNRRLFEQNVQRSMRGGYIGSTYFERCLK
Target sequence (Q13564 whole entry, looked up): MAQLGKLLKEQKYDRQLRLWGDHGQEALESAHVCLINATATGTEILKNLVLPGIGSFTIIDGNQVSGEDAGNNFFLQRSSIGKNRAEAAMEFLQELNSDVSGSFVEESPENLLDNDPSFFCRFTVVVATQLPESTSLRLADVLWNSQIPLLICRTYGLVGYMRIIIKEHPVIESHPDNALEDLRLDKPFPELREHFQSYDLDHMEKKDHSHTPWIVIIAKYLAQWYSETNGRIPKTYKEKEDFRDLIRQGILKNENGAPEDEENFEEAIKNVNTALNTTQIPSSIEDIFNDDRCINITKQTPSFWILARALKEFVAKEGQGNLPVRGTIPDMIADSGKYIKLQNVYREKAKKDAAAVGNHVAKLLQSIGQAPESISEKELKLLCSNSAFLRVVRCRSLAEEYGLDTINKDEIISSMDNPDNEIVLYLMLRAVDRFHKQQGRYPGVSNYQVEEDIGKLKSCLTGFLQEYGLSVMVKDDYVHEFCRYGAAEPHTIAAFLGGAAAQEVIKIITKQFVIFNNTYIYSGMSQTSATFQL
SKN-1 inh: inhibitors of C. elegans SKN-1; C. elegans VP596 Pgst-4::GFP/RFP ratio, acrylamide-induced, 24 h; inhibition, % at 21.8 µM; actives 0.49% (n = 360,000);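 active = interference check ratio from 0.5 to 1.5 plus GFP to RFP signal ratio inhibition reaching or exceeding a fixed threshold, cut at about 30% in these data, passing the limit was not always enough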
proKLK7 act: activates the human kallikrein-7 zymogen | AID 652039 | purified proKLK7, EDANS-DABCYL substrate fluorescence; 100% is mature enzyme control, 0% vehicle | activation, % at 7 µM | P49862 | actives 0.9% (n = 370,000);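 active = activation above the mean of all tested compounds plus 3 SD, computed per campaign excluding outliers beyond control limits, cut at about 13% in these data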
MT1-MMP act inh: inhibitors of human MT1-MMP activation; P50281; HT1080 RFP-PRO-GFP cells, GFP/RFP ratio fluorescence, overnight; percent of plate control window, DMSO zero; GFP/RFP ratio change, % at 20 µM; actives 0.061% (n = 360,000); AID 651647;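 active = GFP/RFP ratio change of at least 30% with cell ATP level not reduced by more than half and red fluorescence within 50% of control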
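Assay system: HT1080 RFP-PRO-GFP cells | Dosing: 20 µM single dose, 1% DMSO | Incubation: Cells overnight before dosing, compound overnight, 37 °C, 5% CO2 | Evaluation: GFP/RFP fluorescence ratio | Control set: DMSO-only wells and HT1080 RFP-L50D-GFP cell wells as references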
Tn6 DDE FP: disrupts Tn6 cyclic peptide binding to fibrin D-Dimer-E complex; Fibrin DD(E) TRITC-Tn6 fluorescence polarization displacement; actives 0.21% (n = 370,000); inhibition, % at 8.3 µM;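 active = inhibition above a per-campaign cutoff: mean of compounds within control limits plus 3 SD, cut at about 15% in these data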
Tn7 DDE FP: disrupts Tn7 cyclic peptide binding to fibrin D-Dimer-E complex; FP displacement of FITC-Tn7 peptide from fibrin DD(E); 0% = median of compound wells per plate; inhibition, % at 8.3 µM; P02675; actives 0.13% (n = 370,000);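 active = inhibition above the mean of compounds falling within the control limits plus 3 SD of them, cut at about 14% in these data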
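Also added: labelled Tn7 tracer, 0.1 µM; Assay system: human fibrin DD(E) protein; Amount: 2 µM fibrin DD(E); Schedule: 10 min compound pre-incubation, 3 h probe incubation at room temperature; Repeats: one replicate per compound; Read-out basis: percent inhibition; Measured by: fluorescence polarization of the labelled Tn7 tracer.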
KLK7 act conf: confirmation of human kallikrein-7 zymogen activators | shares compounds with proKLK7 act | purified proKLK7, EDANS-DABCYL substrate fluorescence; scaled: vehicle 0, mature enzyme 100 | activation, % at 7 µM | actives 68% (n = 3,200) | AID 686949;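 active = activation, as change over the incubation, above the mean of all tested compounds plus 3 SD, cut at about 13% in these data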
EDANS interfere: counter-screen for kallikrein-7 activators: EDANS-DABCYL optical interference | shares compounds with proKLK7 act | EDANS-DABCYL substrate fluorescence interference, no enzyme, 4 h; solvent 0%, active enzyme control 100% | activation, % at 7 µM | actives 80% (n = 3,200) | AID 686952;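 active = activation above the all-compound mean plus 3 SD, ignoring values outside control-based bounds, cut at about 4.8% in these data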;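 note: value is the 4 h activation minus the activation read at time zero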
K7 EDANS ctr: EDANS fluorescence interference in dose response, no enzyme | shares compounds with proKLK7 act | EDANS-DABCYL peptide fluorescence interference | EC50, µM | actives 20% (n = 250) | AID 720493;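 active = compounds that raise the fluorescence signal in this interference counterscreen, with EC50 at or below 10 µM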;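 note: intact quenched peptide substrate alone read at 355 nm excitation and 520 nm emission; signal is fluorescence gain from T0 to T4 after four hours at room temperature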
Of the large screens only hits and unclear results are named; the others gave an inactive call (follow-up assays come after a bar, where shown). Sampled rows, rich in hits. Any-hit rate of the full collection: about 2.2%.

O=c1[nH]cnc2nc(-c3ccccc3)c(-c3ccccc3)nc12	Neddylation inh active, proKLK7 act 29 | KLK7 act conf 29 | EDANS interfere 30
O=C1CC(=O)N(c2ccccc2)c2ccccc21	none
C[C@H](O)[C@@H]1CN2CCc3c([nH]c4ccccc34)[C@@H]2C[C@@H]1N(C)C(=O)Nc1ccc(F)cc1	proKLK7 act 16 | KLK7 act conf inactive | EDANS interfere inactive
CCN1CCN(c2cc(C)c3cc(NC(=O)c4ccc(C)c(C)c4)ccc3n2)CC1	proKLK7 act 29.3 | KLK7 act conf 30.3 | EDANS interfere 23.9 | K7 EDANS ctr inactive
Clc1ccc(CNCCCSc2ncccn2)cc1	none
NC(=O)NN=C1CCN2CCCc3cccc1c32	proKLK7 act 30.3 (not shown: Neddylation inh) | KLK7 act conf 51.2 | EDANS interfere 55.1
C=CCn1c(CNC(=O)c2ccco2)nnc1SCC(=O)c1ccccc1	none
COc1ccc(NC(=O)c2cc(-c3ccco3)on2)cc1	none
NC(=O)C1CCN(C(=O)c2ccc3c(c2)S(=O)(=O)c2ccccc2C3=O)CC1	none
CNc1oc(/C=C/c2ccccc2)nc1C#N	proKLK7 act 80 (not shown: Neddylation inh) | KLK7 act conf 64 | EDANS interfere 68
O=C(/C=C/[C@H]1O[C@@H](n2cnc3c(NC(=O)c4ccccc4)ncnc32)[C@H](O)[C@@H]1O)NCCCc1ccccc1	none
CCCCOc1ccc(N2C(=O)CC(N(O)c3ccccc3)C2=O)cc1 (stereo not drawn)	proKLK7 act 33 | KLK7 act conf 36 | EDANS interfere 33
COc1ccc(NC(=O)COc2coc(CN3CCCc4ccccc43)cc2=O)cc1	none
OC1CN=C2CCCc3c2n(c2ccc(Cl)cc32)C1 (stereo not drawn)	proKLK7 act 17 (not shown: Neddylation inh) | KLK7 act conf inactive | EDANS interfere inactive
Cn1c(=O)c2cc(NC(=O)NCCc3ccccc3)ccc2n1Cc1ccccc1	none (not shown: Neddylation inh)
CC(C)N1CC=C2C(C#N)=C(N)C(C#N)(C#N)C(c3ccccc3)C2C1 (stereo not drawn)	proKLK7 act 16 | KLK7 act conf 29 | EDANS interfere 28
Cc1ccccc1C(=O)Nc1nc(=S)ss1	none
COC(=O)c1sc(S(=O)(=O)N2CCCCC2)c(C(=O)OC)c1C	none
COc1cc2cc(CN(Cc3nnnn3Cc3ccco3)C3CCCCC3)c(=O)[nH]c2cc1OC	proKLK7 act 13 (not shown: Neddylation inh)
Cc1[nH]nc2c1C(c1ccsc1)C1=C(CC(C)(C)CC1=O)N2 (stereo not drawn)	proKLK7 act 14 (not shown: Neddylation inh) | KLK7 act conf 13 | EDANS interfere 17
Cc1cc(=O)oc2cc(NC(=O)c3c(Cl)cnn3C)ccc12	none
Cc1cc(=O)oc2cc(NC(=O)c3ccccc3Cl)ccc12	proKLK7 act 13 (not shown: Neddylation inh) | KLK7 act conf inactive | EDANS interfere 12
CCN1CCN(c2cc(C)c3cc(NC(=O)c4ccncc4)ccc3n2)CC1	none
O=c1[nH]c(NCCCO)nc2c1C1(CCCC1)Cc1ccccc1-2	proKLK7 act 13 (not shown: Neddylation inh) | KLK7 act conf inactive | EDANS interfere inactive
CC(C)CCNC1=NCCCCC1	none
CCC(Oc1ccc2c(c1)C(=O)CC(C)(C)O2)C(=O)NCCN1CCCCCC1 (stereo not drawn)	proKLK7 act 129 (not shown: Neddylation inh) | KLK7 act conf 49 | EDANS interfere 44
CCCC(=O)Nc1ccc2nn(-c3ccc(OC)cc3)nc2c1	proKLK7 act 18 (not shown: Neddylation inh) | KLK7 act conf 35 | EDANS interfere inactive | K7 EDANS ctr inactive
COc1cccc2cc(-c3cc(=O)oc4ccc(O)cc34)oc12	none
COc1cccc2c(=O)c3c(cnn3C)n(C)c12	proKLK7 act 49.4 (not shown: Neddylation inh) | KLK7 act conf 67.8 | EDANS interfere 67.3
CCN(CC)CCn1c(/N=C/c2ccc(OC)c(OC)c2)nc2ccccc21	none
CCOC(=O)c1c(NC(=O)C2CCN(S(=O)(=O)c3cccs3)CC2)sc(C)c1C	none
N#CCn1cc(/C=N/NC(=O)c2cc3c(ccc4ccccc43)o2)c2ccccc21	proKLK7 act 35 (not shown: Neddylation inh) | KLK7 act conf inactive | EDANS interfere inactive
CC1(C)Oc2ccc3ccc(=O)oc3c2[C@@H](O)[C@@H]1O	none (not shown: Neddylation inh)
O=C(Nc1cccc(S(=O)(=O)NC2=NCCCCC2)c1)c1cc(-c2ccco2)nc2ccccc12	none
Cc1c(NC(=O)COC(=O)Cc2ccc(Br)cc2)c(=O)n(-c2ccccc2)n1C	none
N#Cc1nc(-c2cccs2)oc1N1CCOCC1	proKLK7 act 15 (not shown: Neddylation inh) | KLK7 act conf 40 | EDANS interfere 49
COc1ccc(O)c(C(=O)CC(=O)c2ccncc2)c1	proKLK7 act 14.1 (not shown: Neddylation inh) | KLK7 act conf 282.2 | EDANS interfere 290.0
CCC(C)NC(=O)c1cc2c(=O)n3cccc(C)c3nc2s1 (stereo not drawn)	proKLK7 act 20 (not shown: Neddylation inh) | KLK7 act conf 18 | EDANS interfere inactive | K7 EDANS ctr inactive
CC1(C)Oc2cc3oc(=O)ccc3c3c2C2C1CCC(C)(O3)C2O (stereo not drawn)	proKLK7 act 16 (not shown: Neddylation inh) | KLK7 act conf 24 | EDANS interfere 31
COc1ccc(/C=N/NC(=O)c2cc3c(ccc4ccccc43)o2)cc1OC	proKLK7 act 43 (not shown: Neddylation inh) | KLK7 act conf 58 | EDANS interfere 4.5 | K7 EDANS ctr inactive
CCC(c1nnnn1Cc1ccc(F)cc1)N(CCCO)Cc1cc2cc3c(cc2[nH]c1=O)OCO3 (stereo not drawn)	proKLK7 act 26 (not shown: Neddylation inh) | KLK7 act conf inactive | EDANS interfere inactive
COC(=O)C1CN(Cc2ccc(OC)cc2)CCS(=O)(=O)N1Cc1cn(Cc2ccc(Cl)cc2)nn1 (stereo not drawn)	none (no result: Neddylation inh, SKN-1 inh, MT1-MMP act inh)

Compound activity from PubChem BioAssay.
